{"source": "ChEMBL document CHEMBL1156500", "about": "“Characterization of the metabolic activation of hepatitis C virus nucleoside inhibitor beta-D-2'-Deoxy-2'-fluoro-2'-C-methylcytidine (PSI-6130) and identification of a novel active 5'-triphosphate species” (J Biol Chem, 2007)", "key": {"Hepatocyte": {"system": "Hepatocyte", "experiment": "Drug uptake in human hepatocyte assessed as time needed for triphosphate to be reduced to half of maximum level", "type": "ADME, cell-based, Liver", "conditions": "hepatocytes", "method_in_brief": "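Hepatocytes from 4 donors were loaded for 24 h with 2 μM 3H-drug (10 μCi/ml), washed, and placed in drug-free medium. Duplicate samples were taken 0–72 h later and analysed for triphosphates by radio-HPLC. Half-life came from a single-phase exponential decay fit, mean ± S.D. (n = 4).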"}, "Hepatitis C virus [1]": {"system": "Hepatitis C virus", "experiment": "Inhibition of RNA synthesis activity of […] 1b Con1 replicase", "design": "species or system Hepatitis C virus subtype 1b", "method_in_brief": "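Membrane-associated native replication complexes were isolated from 2209-23 replicon cells, with 20 μl reactions. One format used 2.5×10^6 cell equivalents for 60 min. The other used 3.1×10^6 cell equivalents for 90 min in 50 mM HEPES pH 7.5, 5 mM MgCl2, actinomycin D, 1 mM ATP/GTP/CTP, 0.4 μM [α-33P]UTP and a creatine phosphate regeneration system.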"}, "Hepatitis C virus [2]": {"system": "Hepatitis C virus", "experiment": "Inhibition of RNA synthesis activity of […]", "design": "species or system Hepatitis C virus subtype 1b, Con1"}, "Hepatitis C virus [3]": {"system": "Hepatitis C virus", "experiment": "Antiviral activity against HCV 1b Con1 in 2209-23 cells after 72 hrs by luciferase based replicon assay", "type": "functional, organism-based, Hepacivirus hominis", "conditions": "genotype 1b Con 1, 2209-23, 72 h", "method_in_brief": "(§1)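 Huh7-derived 2209-23 cells carrying a bicistronic genotype 1b Con1 subgenomic HCV replicon with a Renilla luciferase reporter of RNA replication. Cells were exposed to compound for 72 h, and dose-dependent reduction of luciferase activity was measured to give IC50.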"}, "Hepatitis C virus [4]": {"system": "Hepatitis C virus", "experiment": "Antiviral activity against HCV 1b Con1 in 2209-23 cells upto 100 uM after 72 hrs by luciferase based replicon assay", "type": "functional, organism-based", "conditions": "Hepacivirus hominis, genotype 1b Con 1", "method_in_brief": "as §1"}}, "note": "The source made the active and inactive calls. The calls are words filed in the database; no cut-off is given here."}
{"compound": "C[C@@]1(F)[C@H](O)[C@@H](COP(=O)(O)OP(=O)(O)OP(=O)(O)O)O[C@H]1n1ccc(N)nc1=O", "note": "[PSI-6130-TP]", "values": [{"measurement": "t1/2", "setting": "Hepatocyte", "value": 4.7, "unit": "h"}, {"measurement": "IC50", "setting": "Hepatitis C virus [1]", "value": 340, "unit": "nM"}, {"measurement": "Ki", "setting": "Hepatitis C virus [2]", "value": 23, "unit": "nM"}, {"measurement": "IC50", "setting": "Hepatitis C virus [2]; Hepatitis C virus, Con1", "value": 130, "unit": "nM"}]}
{"compound": "Nc1ccn([C@@H]2O[C@H](COP(=O)(O)OP(=O)(O)OP(=O)(O)O)[C@@H](O)[C@H]2O)c(=O)n1", "values": [{"measurement": "Km", "setting": "Hepatitis C virus [2]; Hepatitis C virus subtype 1b, Con1", "value": 0.22, "unit": "µM"}]}
{"compound": "C[C@@]1(F)[C@H](O)[C@@H](CO)O[C@H]1n1ccc(=O)[nH]c1=O", "values": [{"measurement": "IC50", "setting": "Hepatitis C virus [3]", "value": "> 100000", "unit": "nM"}, {"measurement": "Activity", "setting": "Hepatitis C virus [4]", "value": "inactive"}]}
